A selection: hits, their analogues and other compounds. The true share with any hit is near 0.61%.
E-selectin induc – induces E-selectin expression in human endothelial cells; P16581; HUVEC E-selectin immunofluorescence imaging; normalized: neutral wells 0, TNF-alpha wells 100; activation, % at 7.58 µM; 0.37% of 260,000 active; AID 686992;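 active = mean E-selectin-positive cell signal at least 10% of the positive control, reached in at least 60% of replicates, without over 20% cell loss; inconclusive = no rule given, readout overlaps actives, possibly toxicity-flagged; inactive = the rest, including those meeting only one limit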
Target sequence (P16581 whole entry, looked up): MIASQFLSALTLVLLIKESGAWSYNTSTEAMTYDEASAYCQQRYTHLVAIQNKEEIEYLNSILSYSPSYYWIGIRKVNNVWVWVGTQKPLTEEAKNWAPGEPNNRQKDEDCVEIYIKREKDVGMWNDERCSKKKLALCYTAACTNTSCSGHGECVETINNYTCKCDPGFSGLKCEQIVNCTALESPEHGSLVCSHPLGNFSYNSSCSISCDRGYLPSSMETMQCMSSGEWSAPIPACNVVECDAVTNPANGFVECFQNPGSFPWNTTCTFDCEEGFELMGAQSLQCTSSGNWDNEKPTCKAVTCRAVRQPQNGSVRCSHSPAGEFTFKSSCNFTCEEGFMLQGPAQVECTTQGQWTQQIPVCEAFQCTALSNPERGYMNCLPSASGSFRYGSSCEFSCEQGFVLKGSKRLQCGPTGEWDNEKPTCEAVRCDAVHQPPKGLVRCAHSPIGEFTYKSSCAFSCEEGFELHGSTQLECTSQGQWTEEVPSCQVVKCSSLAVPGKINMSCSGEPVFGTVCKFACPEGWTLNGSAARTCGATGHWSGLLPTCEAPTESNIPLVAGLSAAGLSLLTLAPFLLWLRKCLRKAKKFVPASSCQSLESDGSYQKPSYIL
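Material: HUVEC primary endothelial cells; Amount: 3,000 cells per well; Dosing: single concentration; Medium: EGM-2 growth medium on 0.1% gelatin-coated wells; Read-out basis: percent E-selectin-positive cells; Signal: immunofluorescence imaging; Control set: TNF-alpha, DMSO.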
F508del corr – correctors of CFTR F508del function in bronchial epithelial cells; activity (quench increase), % at 7.58 µM; AID 720511; CFBE cells, YFP halide quenching; stimulated with forskolin plus potentiator P3; % fluorescence drop versus neutral controls; 0.36% of 350,000 active;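 active = mean added fluorescence quench of at least 8% versus neutral control, with both replicates also reaching 8%; inconclusive = only one of the mean or replicate conditions met; inactive = mean below 8% and not both replicates reaching 8%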;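 note: cells transiently co-express mutant CFTR-F508del with the halide-sensitive YFP; corrector assay measuring rescue of mutant channel to the surface after 24 h compound exposure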
Xi reactivation – activators of X-chromosome reactivation in mouse fibroblasts; activation, % at 7.58 µM; XiGFP mouse fibroblasts, % GFP-positive cells imaging, 3 d; cells co-treated with 5-aza-dC sensitizer; scaled so ellipticine positive control = 100%; AID 743238; 0.055% of 360,000 active;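 active = mean normalized replicate activation at least 10% and every replicate at or above 10%; inconclusive = only one of the two criteria met; inactive = mean below 10% and not all replicates reach 10%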;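 note: 0% = median of on-plate neutral control wells and 100% = ellipticine 6 µM median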
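System: 68-5-11 XiGFP fibroblast line | Buffer or medium: DMEM containing 5-aza-dC | Compound: Single point | Times: Compounds 3 days, fix/stain 15 min at room temperature | Benchmarks: Positive control ellipticine, 6 µM final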
The depositor's hits bear a star; u = inconclusive; x = not tested or not shown; ! = not active in a repeat.

SMILES | E-selectin induc | F508del corr | Xi reactivation
Oc1ccc(Cl)cc1C=Nc1ccc2c3c(cccc13)CC2 | 24 | -3 | 30*
O=C(N[C@H]1CC[C@@H](CCn2cc(C3(O)CCCC3)nn2)O[C@@H]1CO)c1ccccc1F | 0 | -4 | 0
O=C(Nc1ccc(F)cc1)N1CCCCN2[C@H](CO)[C@H](c3ccc(-c4cccc(F)c4)cc3)[C@H]2C1 | 0 | 7 | 0
COc1ccc2c3c([nH]c2c1)[C@@H](CO)N(C(=O)c1ccccn1)CC31CCN(C(=O)C2CCCC2)CC1 | 0 | -1 | 0
CC(C)NC(=O)Nc1ccc2c(c1)C(=O)N([C@@H](C)CO)C[C@@H](C)[C@@H](CN(C)S(=O)(=O)c1ccc(F)cc1)OCCCC[C@@H](C)O2 | 0 | 3 | 0
CCn1nc(C)c(NC(=O)c2ccc(Cl)cc2)c1C | -1 | -2 | 0
C[C@H]1CN([C@@H](C)CO)S(=O)(=O)c2ccc(-c3ccc(C#N)cc3)cc2O[C@@H]1CN(C)C | 0 | -1 | -2
CCCNC(=O)N(C)C[C@@H]1Oc2ncc(C3=CCCC3)cc2C(=O)N([C@H](C)CO)C[C@H]1C | 58* | 1 | -1
C=CCn1c(SCC(=O)N(CC)C2CCS(=O)(=O)C2)nc2ccccc2c1=O (centres undefined) | 5 | -1 | 0
CCOC(=O)c1sc(Nc2nc(C)cc(C)n2)nc1C | 1 | 13* | 0
C#CCOCCOCCOCCNc1nc(N2CCN(C(=O)[C@H]([C@@H](C)CC)n3cc(CCC(=O)O)nn3)CC2)nc(N2CCN(C(=O)[C@H](CCCCN)n3cc(CCCC)nn3)CC2)n1 | 0 | 9.2* | 0
Oc1c(Cl)cc(Cl)cc1/C=N/Nc1ncc(Br)cn1 | 13 | 3 | 0
C[C@H](CO)N1C[C@H](C)[C@@H](CN(C)C(=O)Nc2ccc(C(F)(F)F)cc2)Oc2ncc(-c3cccnc3)cc2C1=O | 0 | 2 | 0
CC(C)(C)c1ccc(/C=C/C(=O)c2ccc(NC3=NCCCS3)cc2)cc1 | 0 | 8.3* | 0
C[C@@H]1CN([C@@H](C)CO)C(=O)c2cc(NS(=O)(=O)c3cn(C)cn3)ccc2O[C@H]1CN(C)C(=O)Nc1ccc(F)cc1 | 87* | -2 | 0
COc1ccc([C@H]2CC(=O)C=C(c3ccc(OC)cc3OC)C2)cc1 | 0 | 11* | 0
O=C(CC1CC1)Nc1ccc2c(c1)[C@@H]1C[C@H](CC(=O)N3CCc4ccccc4C3)O[C@@H](CO)[C@@H]1O2 | 0 | 5 | 0
O=C(C1=C[C@@H](c2ccccc2)C[C@@H](OCc2ccc(CO)cc2)O1)N1CCN(Cc2ccc3c(c2)OCO3)CC1 | 1 | 8.8*! | 0
C[C@H](CO)N1C[C@H](C)[C@@H](CN(C)C(=O)C2CCCCC2)Oc2ncc(C#Cc3ccccc3F)cc2C1=O | 0 | -6 | -1
O=C1OCC2=C1C(c1ccc3c(c1)OCO3)c1cc3c(cc1O2)OCO3 (centres undefined) | 1 | 9.8* | 1
Cc1c(C(=O)N2CCN(S(=O)(=O)c3ccccc3)CC2)oc2ccccc12 | 0 | -3 | 0
CCN(CC(=O)Nc1cc(Cl)ccc1-n1cncn1)Cc1nc2ccccc2c(=O)[nH]1 | 0 | 14* | 0
C[C@H](CO)N1C[C@H](C)[C@H](CN(C)S(C)(=O)=O)Oc2ccc(NS(=O)(=O)c3cccs3)cc2C1=O | 1 | 0 | 0
Cc1noc(C)c1NC(=O)Nc1ccc2c(c1)C(=O)N([C@H](C)CO)C[C@H](C)[C@H](CN(C)C(=O)CCCN(C)C)OCCCC[C@H](C)O2 | 0 | 5 | 0
C[C@@H]1CN([C@H](C)CO)C(=O)Cc2cc(NC(=O)Nc3ccc4c(c3)OCO4)ccc2O[C@H]1CN(C)Cc1ccc(-c2ccccc2)cc1 | x | 2 | -1
SMILES | E-selectin induc | F508del corr | Xi reactivation
CCC(C)C(=O)Nc1nc(C)c(-c2csc(Nc3cc(Cl)ccc3OC)n2)s1 (centres undefined) | x | 0 | 0
CN1CCN(C(=O)C[C@H]2CC[C@H]3[C@H](COc4ccc(NC(=O)c5cscn5)cc4C(=O)N3C)O2)CC1 | 0 | 2 | 0
Cc1ccc(S(=O)(=O)Nc2ccc3c(c2)C(=O)N([C@@H](C)CO)C[C@H](C)[C@@H](CN(C)Cc2ccc4c(c2)OCO4)OCCCC[C@@H](C)O3)cc1 | 0 | 1 | 0
Cc1ccc(S(=O)(=O)N(C)C[C@H]2OCCCC[C@H](C)Oc3ccc(NS(=O)(=O)c4cccs4)cc3C(=O)N([C@H](C)CO)C[C@H]2C)cc1 | x | 1 | 0
O=C(c1cnccn1)N1CC(=O)N2[C@H](C1)[C@H](c1ccc(C#CC3CC3)cc1)[C@@H]2CO | 0 | 0 | 0
C[C@@H]1CN([C@@H](C)CO)C(=O)c2cc(C#CC3CCCCC3)cnc2O[C@H]1CN(C)S(=O)(=O)c1ccc(F)cc1 | 0 | 3 | -1
C[C@@H]1CN([C@@H](C)CO)C(=O)c2cccc(NC(=O)c3ccncc3)c2O[C@H]1CN(C)C(=O)Nc1cccc2ccccc12 | 26* | 0 | 0
C[C@H]1CN([C@@H](C)CO)C(=O)c2cc(NS(=O)(=O)c3cccs3)ccc2O[C@@H]1CN(C)C(=O)Nc1ccc2c(c1)OCO2 | 1 | -1 | -1
COCCNC(=O)NC12CC3(C)CC(C)(CC(C)(C3)C1)C2 | 0 | 10* | 0
Cc1noc(C)c1S(=O)(=O)Nc1ccc2c(c1)C(=O)N([C@@H](C)CO)C[C@@H](C)[C@@H](CN(C)Cc1ccc(C(F)(F)F)cc1)OCCCC[C@@H](C)O2 | 0 | 2 | 0
C[C@@H]1CN([C@@H](C)CO)C(=O)c2cccc(NC(=O)CCCCCC(=O)Nc3ccccc3N)c2O[C@H]1CN(C)S(=O)(=O)c1cn(C)cn1 | 105* | 1 | -1
Cc1cc(C(=O)NC2CCCc3c2cnn3-c2ccc(C)c(C)c2)nc(C)n1 (centres undefined) | 0 | 0 | 0
COc1ccc(CNC(=O)Nc2nc(C(N)Cc3ccc(Cl)cc3)cs2)cc1 (centres undefined) | 0 | 6 | 0
CC1(C)COC(c2cccc([N+](=O)[O-])c2)OC1 | 2 | -2 | 0
C[C@H](CO)N1C[C@H](C)[C@@H](CN(C)C(=O)c2cccc(F)c2)Oc2ncc(-c3cccnc3)cc2C1=O | 0 | -2 | 0
Cc1noc(C)c1S(=O)(=O)N(C)C[C@@H]1Oc2ccc(NC(=O)Nc3ccc(F)cc3)cc2CC(=O)N([C@H](C)CO)C[C@H]1C | 45* | 2 | 0
C[C@H](CO)N1C[C@H](C)[C@H](CN(C)Cc2ccc(Oc3ccccc3)cc2)Oc2ccc(NC(=O)CCCN(C)C)cc2CC1=O | 0 | 2 | 0
CC(C)c1cn(CC[C@@H]2CC[C@H](NC(=O)Nc3cc(Cl)cc(Cl)c3)[C@@H](CO)O2)nn1 | 0 | 0 | 0
C[C@@H]1CN([C@H](C)CO)C(=O)c2cccc(NC(=O)c3ccncc3)c2O[C@H]1CN(C)S(=O)(=O)c1ccccc1 | 32* | 1 | -1
C[C@H](CO)N1C[C@H](C)[C@@H](CN(C)C(=O)NC2CCCC2)Oc2ncc(C3=CCCC3)cc2C1=O | x | 1 | 1
